The sample as a whole holds a higher share of hits than the screen did.
ABCG2 block: ABCG2 efflux pump inhibitors, primary screen, multiplex with ABCB1, IgMXP3 cells, flow cytometry; Broad substrate specificity ATP-binding cassette transporter ABCG2 (Homo sapiens), Q9UNQ0; JC-1 efflux; inhibition, % at 6.6 µM; hit rate 0.1% among 190,000;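 active = inhibition above 80%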
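Test system: IgMXP3 (ABCG2) plus far-red-tagged CCRF-Adr (ABCB1) cells / Amount: 3 million cells/mL in well / Reagent: JC-1 transporter substrate / Timing: 10 min compound exposure, 25 °C / Signal: flow cytometry, 530 nm JC-1 signal / Read-out: percent efflux inhibition, scaled nicardipine 100% to DMSO 0% / Benchmarks: nicardipine as high control, DMSO as low control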
ABCB1 block: ABCB1 efflux pump inhibitors, primary screen, cell-based, multiplex, flow cytometry, ABCG2 counter-screen | ATP-dependent translocase ABCB1 (Homo sapiens), P08183 | inhibition, % at 6.6 µM | hit rate 0.067% among 190,000 | CCRF-Adr cells, JC-1 efflux; in the data active = inhibition above about 40%;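 note: higher value means more JC-1 retained so stronger ABCB1 efflux block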
GSH fluor: compound fluorescence on glutathione beads, profiling panel, artefact control, biophysical, 488/530 nm, flow cytometry | hit rate 0.25% among 190,000 | fluorescence (KMESF) at 10 µM | GSH beads flow cytometry, compound fluorescence 488/530 nm; hits give high values | AID 1776, 2009; in the data active = fluorescence above about 89;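 note: glutathione beads carrying GST-tagged Bcl family fusion proteins plus one bare bead set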
L major viab: Leishmania major promastigote growth inhibition, primary screen; Leishmania major promastigotes, resazurin fluorescence viability; inhibition, % at 10 µM; hit rate 9% among 200,000; AID 1063, 2008;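 note: promastigotes grown with compound for 44 hours at 28 °C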
PKD1 inh: inhibitors of human PKD1 kinase, biochemical, fluorescence polarization; inhibition, % (concentration not given with the values); Serine/threonine-protein kinase D1 (Homo sapiens), Q15139; PKD1 kinase fluorescence polarization assay; hit rate 0.056% among 200,000
Target sequence (Q15139 whole entry, looked up): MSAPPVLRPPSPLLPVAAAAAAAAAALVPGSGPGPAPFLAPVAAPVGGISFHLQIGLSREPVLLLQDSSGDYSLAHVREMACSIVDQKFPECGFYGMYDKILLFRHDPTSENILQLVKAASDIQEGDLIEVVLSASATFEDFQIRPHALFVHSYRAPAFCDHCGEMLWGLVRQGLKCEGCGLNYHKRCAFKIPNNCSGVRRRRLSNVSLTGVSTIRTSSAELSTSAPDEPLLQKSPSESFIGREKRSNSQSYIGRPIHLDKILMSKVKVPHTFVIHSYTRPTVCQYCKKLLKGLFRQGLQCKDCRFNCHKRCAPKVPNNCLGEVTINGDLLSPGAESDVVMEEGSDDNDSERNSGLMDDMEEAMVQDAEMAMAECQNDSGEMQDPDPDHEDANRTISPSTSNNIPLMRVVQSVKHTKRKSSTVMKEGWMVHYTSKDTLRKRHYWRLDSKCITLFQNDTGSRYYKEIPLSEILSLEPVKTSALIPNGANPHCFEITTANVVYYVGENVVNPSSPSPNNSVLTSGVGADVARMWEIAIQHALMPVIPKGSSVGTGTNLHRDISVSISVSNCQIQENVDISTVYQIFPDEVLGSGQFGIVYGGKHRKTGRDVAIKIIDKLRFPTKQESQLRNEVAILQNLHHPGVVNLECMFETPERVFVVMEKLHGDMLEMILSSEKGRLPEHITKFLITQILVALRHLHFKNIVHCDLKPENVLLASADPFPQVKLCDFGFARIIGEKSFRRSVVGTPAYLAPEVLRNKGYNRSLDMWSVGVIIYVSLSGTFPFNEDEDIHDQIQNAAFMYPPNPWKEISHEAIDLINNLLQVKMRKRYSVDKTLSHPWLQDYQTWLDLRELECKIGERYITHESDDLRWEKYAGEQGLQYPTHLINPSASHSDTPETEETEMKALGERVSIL
Avidin fluor: green autofluorescence of compounds with avidin beads – biophysical, 488/530 nm, flow cytometry, artefact control, profiling panel. hit rate 0.38% among 220,000. AID 1775, 2009. fluorescence (KMESF) at 10 µM. compound fluorescence 488/530 nm; hits give high values; in the data active = fluorescence above about 47
Of the large screens only hits and unclear results are named; the others gave an inactive call. Cut-off read from the data, not from the text of the source, unless noted: active = inhibition above about 50%; inactive = the rest.

CCOc1cc(CNC2CCCC2)ccc1OCc1ccccc1Cl	L major viab 100.2
COc1ccc(Br)cc1CSC(=N)N	none
COc1ccc(OC)c(/C=C/c2c([N+](=O)[O-])c(=O)n(C)c(=O)n2C)c1	none
CN(Cc1ccc(F)cc1)C(=O)c1cccc(OC2CCN(C3CCCC3)CC2)c1	L major viab 92.9
Cc1cc(NC(=O)c2ccc(S(=O)(=O)N(C)C)cc2)n(-c2ccccn2)n1	Avidin fluor 88
COc1ccc(NC(=O)Nc2nc3c(s2)CCCC3)cc1	L major viab 53.5
COc1ccc2nc(Nc3nc(CSc4nnnn4-c4ccccc4)cc(=O)[nH]3)nc(C)c2c1	Avidin fluor 95
Clc1cccc2c1Sc1ccccc1CC2N1CCNCC1 (centres undefined)	L major viab 100.4
O=C(COc1cccc2ccccc12)NNC(=O)CSCCO	L major viab 57.4
CO/N=C(\Cn1ncc(N2CCCC2)c(Br)c1=O)c1ccc(Cl)cc1	L major viab 70.7
COc1ccc(CCNC(=O)CSc2nnc(CNC(=O)c3ccccc3F)o2)cc1OC	none
Clc1cnc(N/N=C/c2cccs2)c(Cl)c1	none
COCCCNC(=S)NNC(=O)c1cc(Cl)c(O)c(Cl)c1	none (no result: ABCG2 block, ABCB1 block, GSH fluor, L major viab, PKD1 inh)
CCN1CCN(CCCOc2ccc(Cl)cc2Br)CC1	L major viab 96
COc1ccc(-c2csc3nc(C)nc(N4CCN(c5ccc(C(C)=O)cc5)CC4)c23)cc1OC	none
CCCn1c(SCC(=O)N2N=C3/C(=C/c4ccc(OC)cc4)CCCC3C2c2ccc(OC)cc2)n[nH]c1=O (centres undefined)	L major viab 92
CNCc1ccccc1Sc1cccc2ccccc12	L major viab 79
Cc1ccc(NC(=O)c2ccc([N+](=O)[O-])o2)cc1C	L major viab 100
COc1ccc(-n2cnnc2SCC(=O)Nc2ccc(N3CCOCC3)cc2)cc1	L major viab 51.7
CC(=O)N1CCN(C2c3cccc4cccc(c34)C2NS(=O)(=O)c2ccccc2)CC1 (centres undefined)	none
Cc1ccc(SCc2[nH]nc3c2C(c2ccco2)C(C#N)=C(N)O3)cc1 (centres undefined)	L major viab 61.7
COc1cccc(OC(=O)c2cc3ccccc3oc2=O)c1	none
O=C(NCCc1ccc(Cl)cc1)Nc1ccc(Cl)cc1	none (no result: ABCG2 block, ABCB1 block, GSH fluor, L major viab, PKD1 inh)
CC(OC(=O)c1ccccc1Nc1ccc(SC(F)F)cc1)C(N)=O (centres undefined)	L major viab 55
Cc1cccc(C)c1NC(=S)N1CCCN(Cc2ccc(F)cc2)C1	L major viab 73.1
COc1ccc(-c2nnc(SCc3nnc(-c4ccccc4)o3)n2-c2ccccc2)cc1	none
CC(c1cccs1)N(C(=O)Nc1ccccc1)C1CCCCC1 (centres undefined)	none
Cc1cc(N)c(-n2cc3c(=O)n(C)c(=O)n(C)c3c2)cc1C	L major viab 62
COc1ccc(C(=O)NCC2CCCO2)cc1S(=O)(=O)N1CCCc2ccccc21 (centres undefined)	none
CC(=O)N(O)CCCCCNC(=O)CCC(=O)N(O)CCCCCNC(=O)CCC(=O)N(O)CCCCCN	none
CNC(=O)C1CCCN1S(=O)(=O)c1ccc(OC)cc1 (centres undefined)	none
Cc1[nH]nc(SCC(=O)N(C)c2ccccc2)c1[N+](=O)[O-]	none
CC(C)OP(=O)(c1ccc(N(C)C)cc1)C(O)c1ccccc1F (centres undefined)	GSH fluor 103
C=CCNC(=O)c1ccc(Sc2ccc(C)cc2)c([N+](=O)[O-])c1	none
O=C(Nc1ccc(Cl)cc1)/C(=C/c1cccc(O)c1)c1nc2ccccc2s1	L major viab 100.4
Cc1ccc(C(=O)N2CCN(c3ncccn3)CC2)cc1S(=O)(=O)N1CCCCC1	L major viab 59.4
Cc1nn(Cc2cccc(C(N)=O)c2)c(C)c1Br	none (no result: ABCG2 block, ABCB1 block, GSH fluor, L major viab, PKD1 inh)
O=C(O)c1ccc(NC(=O)C2(c3ccccc3)CCCC2)cc1	none (no result: ABCG2 block, ABCB1 block, GSH fluor, L major viab, PKD1 inh)
O=[N+]([O-])c1ccccc1S(=O)(=O)N1CCN(Cc2ccsc2)CC1	none
CCOc1cc(CNCc2cccnc2)ccc1OCC(=O)NC(C)(C)C	L major viab 83.1
O=C1N/C(=C/c2ccc(N3CCCC3)cc2)C(=O)N1c1ccccc1	L major viab 69
O=S(=O)(Cc1cccc(C(F)(F)F)c1)c1ncn[nH]1	none
COc1ccc(-n2c(COc3ccc(C)cc3)nnc2SCc2ccc(C#N)cc2)cc1	L major viab 68
O=C1Nc2ccccc2S/C1=C/Nc1cccc(Cl)c1	none
Nn1c(SCC(=O)NC2CCCc3ccccc32)nnc1-c1ccc(Cl)cc1Cl (centres undefined)	none
CCOc1ccc(OCCn2ccnc2)cc1	none
CC(C)c1ccc(NC(=O)NN2CCOCC2)cc1	none
CCO[C@H]1OC(C(=O)N2CCN(Cc3ccccc3)CC2)=C[C@@H](C2CCCCC2)[C@@H]1CCCO	none
COC(CNC(=O)c1ccc(N2CCC3(CC2)OCCO3)c([N+](=O)[O-])c1)OC	L major viab 60
CN1CCN(CCOc2cccc(Cl)c2)CC1	none
CCSc1nc2c(c(=O)[nH]1)C(c1cccs1)C(C(=O)OC)=C(C)N2 (centres undefined)	none
COC(=O)c1cccc(NC(=O)CCCOc2cccc(C)c2)c1	none
C=CCNC(=O)Nc1ccc(Cl)cn1	none
Cc1ccc(Cl)cc1NC(=O)C(Cc1ccccc1)N1C(=O)C2C3CCC(C3)C2C1=O (centres undefined)	none
CC1(C)CC(=O)C(C=Nc2ccccc2Sc2ccccc2)=C(O)C1	L major viab 71
Cc1[nH]n(-c2ccccc2)c(=O)c1C(C[N+](=O)[O-])c1ccc(F)cc1 (centres undefined)	L major viab 60
C=CCOc1ccccc1CN1CCSCC1	L major viab 98.2
N#Cc1cnn(-c2nc3sc4c(c3c(=O)[nH]2)CCCC4)c1N	L major viab 93.6
